A selection: hits, their analogues and other compounds. The true share with any hit is near 2.3%.
TRPC4 agonist = opens the mouse TRPC4 cation channel; Q9QUQ5; HEK293 TRPC4beta/mu-opioid, Fluo4 calcium fluorescence; active compounds read high; B-score at 10 µM; actives 0.49% (n = 310,000);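 active = B-score above 5 SD of library B-scores, and initial fluorescence ratio not above library mean plus 5 SD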;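 note: positive B-score marks a calcium rise read as TRPC4 activation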
Target sequence (Q9QUQ5 whole entry, looked up): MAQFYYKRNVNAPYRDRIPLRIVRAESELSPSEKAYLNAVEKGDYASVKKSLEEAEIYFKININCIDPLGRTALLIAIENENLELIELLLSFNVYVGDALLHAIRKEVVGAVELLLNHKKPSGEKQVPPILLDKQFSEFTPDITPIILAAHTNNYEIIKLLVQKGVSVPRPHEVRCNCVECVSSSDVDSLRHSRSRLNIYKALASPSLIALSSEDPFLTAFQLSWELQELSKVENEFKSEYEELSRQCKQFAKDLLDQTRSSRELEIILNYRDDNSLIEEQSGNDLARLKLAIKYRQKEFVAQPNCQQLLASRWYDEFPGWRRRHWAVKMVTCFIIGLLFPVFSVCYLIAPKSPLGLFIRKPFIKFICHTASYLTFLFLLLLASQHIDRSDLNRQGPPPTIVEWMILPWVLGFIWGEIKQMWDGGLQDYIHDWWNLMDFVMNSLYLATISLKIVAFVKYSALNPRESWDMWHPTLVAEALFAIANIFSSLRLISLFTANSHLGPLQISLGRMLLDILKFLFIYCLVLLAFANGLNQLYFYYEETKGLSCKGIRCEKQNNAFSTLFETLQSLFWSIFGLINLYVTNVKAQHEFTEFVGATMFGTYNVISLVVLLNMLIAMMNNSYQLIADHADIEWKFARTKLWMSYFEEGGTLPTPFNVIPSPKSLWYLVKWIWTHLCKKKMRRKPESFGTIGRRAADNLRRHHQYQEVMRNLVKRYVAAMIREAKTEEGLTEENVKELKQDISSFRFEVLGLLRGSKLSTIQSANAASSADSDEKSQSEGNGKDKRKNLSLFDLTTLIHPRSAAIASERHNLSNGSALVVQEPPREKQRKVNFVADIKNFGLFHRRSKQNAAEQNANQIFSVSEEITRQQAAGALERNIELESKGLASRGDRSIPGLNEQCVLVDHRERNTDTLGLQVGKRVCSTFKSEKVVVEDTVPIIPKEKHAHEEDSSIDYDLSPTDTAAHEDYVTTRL
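Assay system: HEK293 stable line with TRPC4beta plus mu-opioid receptor; schedule: 45 min room-temperature Fluo4 loading, 110 s read; technique: kinetic Fluo4 calcium fluorescence; evaluation: integrated baseline-normalised fluorescence ratio, converted to per-well B score; controls: buffer (low) and maximal DAMGO (high)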
TRPC6 act = activators of mouse TRPC6 channel | HEK293-TRPC6 membrane potential dye fluorescence; active compounds read high | actives 0.13% (n = 310,000) | Q61143 | B-score at 10 µM;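 active = B-score of the integrated fluorescence ratio above library mean plus 3 SD, and starting fluorescence ratio within library mean plus 5 SD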;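 note: higher score means more depolarization so channel activation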
TRPC4 inh = inhibitors of mouse TRPC4 channel; Q9QUQ5; B-score at 10 µM; HEK293 TRPC4beta/mu-opioid, DAMGO-evoked Fluo4 calcium flux; active compounds read low; actives 0.39% (n = 300,000); AID 2247;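 active = B-score over 3 SD under the library average, no early fluorescence shift, positive overall ratio signal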
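Material: HEK293 cells with stable TRPC4beta plus mu-opioid receptor expression / Probe or stimulus: DAMGO in two steps, submaximal then maximal / Compound: single concentration per test compound / Technique: kinetic Fluo4 fluorescence imaging of calcium influx / Read-out: per-well B score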
TRPC6 inhibitor = blocks the mouse TRPC6 cation channel; Q61143; HEK293-TRPC6, membrane potential dye, ACh-evoked depolarization; active compounds read low; B-score at 10 µM; actives 1.1% (n = 310,000);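 active = B-score under library mean minus 3 SD, initial fluorescence not abnormally high, positive integrated signal ratio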;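 note: B-score derived from integrated fluorescence ratio over the kinetic read; more negative B-score means stronger inhibition of depolarization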
TRPC4 PAM = allosterically enhances the mouse TRPC4 cation channel; HEK293 TRPC4beta/mu-opioid, DAMGO EC20, Fluo-4 Ca2+ flux; active compounds read high; B-score at 10 µM; actives 0.42% (n = 310,000); AID 2227;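 active = B-score of calcium response area above 5 SD of library B-scores, with initial fluorescence ratio within 5 SD of library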;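 note: B-score of integrated fluorescence ratio over time as area under calcium response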
TRPC4 spec 2 = second check of whether TRPC6 inhibitors also affect mouse TRPC4; shares compounds with TRPC6 inhibitor; HEK293 TRPC4/MOR, membrane potential dye fluorescence; channel activated by saturating DAMGO dose; inhibition, % at 10 µM; actives 42% (n = 920); AID 2776;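 active = compounds whose fluorescence signal differed from control wells by over 3 SD, either direction, in both duplicate plates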
TRPC4 spec = tests whether TRPC6 inhibitors also affect mouse TRPC4; actives 61% (n = 920); activity change, negative = inhibition, % at 10 µM; shares compounds with TRPC6 inhibitor; HEK293 TRPC4/mu-opioid, membrane potential fluorescence; AID 2777;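 active = rise or fall in signal beyond 3 SD of buffer-only wells in both replicate plates, either sign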;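 note: integrated kinetic ratio of fluorescence range over baseline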
HEK293 MPD ctr 2-1 = parental HEK293 nonspecific activity of TRPC6 inhibitors, second screen; signal change vs control, % at 10 µM; AID 2779; parental HEK293 membrane potential dye fluorescence; maximal acetylcholine challenge after compound addition; actives 31% (n = 920); shares compounds with TRPC6 inhibitor;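 active = membrane potential signal moving either way by over 3 SD of the maximum-effect control, in both duplicate plates, meaning non-specific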
HEK293 MPD ctr-1 = counter-screen for TRPC6 inhibitors: effect in parental HEK293 cells. parental HEK293 membrane potential dye fluorescence. shares compounds with TRPC6 inhibitor. AID 2780. actives 60% (n = 920). membrane potential signal change, % at 10 µM;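 active = membrane potential signal shifting up or down by more than 3 SD of buffer-only wells, on both duplicate plates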
HEK293 MPD ctr-2 = parental HEK293 nonspecific activity of TRPC6 modulators | shares compounds with TRPC6 inhibitor | membrane potential dye fluorescence | membrane potential signal change, % at 10 µM | actives 51% (n = 2,400) | AID 488924;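 active = membrane potential signal moves up or down beyond 5 SD from buffer-only wells, on both duplicate plates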
HEK293 MPD ctr 2-2 = parental HEK293 nonspecific activity of TRPC6 modulators, second screen; shares compounds with TRPC6 inhibitor; membrane potential dye fluorescence; after compound, maximal acetylcholine stimulation; inhibition, % at 10 µM; actives 14% (n = 2,400);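 active = membrane potential signal drops by more than 5 SD from the mean control signal, in both duplicate plates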;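 note: plate controls were acetylcholine ECmax control wells for no effect and buffer only wells for full effect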
TRPC4 ctr mod = tests whether TRPC6 modulators also affect mouse TRPC4 | shares compounds with TRPC6 inhibitor | HEK293 TRPC4/mu-opioid, membrane potential fluorescence | percent change from control (negative = decrease, positive = increase), % at 10 µM | actives 69% (n = 2,400);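 active = membrane potential signal moved up or down beyond 5 SD of buffer control wells, in both duplicate plates, actives on both sides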;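 note: plate controls were assay buffer wells for no effect and DAMGO maximal-effect wells for full effect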
TRPC4 ctr inh 2 = second selectivity test of TRPC6 modulators against mouse TRPC4; inhibition, % at 10 µM; AID 488928; HEK293 TRPC4/mu-opioid, membrane potential dye fluorescence; stimulated with maximal-effect DAMGO; actives 55% (n = 2,400); shares compounds with TRPC6 inhibitor;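 active = drop in membrane potential signal beyond 5 SD of the control wells in both duplicate plates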;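 note: TRPC4 counter screen for TRPC6 hits run under conditions tuned for TRPC6 not TRPC4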
TRPC6 inh conf = confirmation of mouse TRPC6 inhibitors; shares compounds with TRPC6 inhibitor; HEK293-TRPC6, membrane potential dye, ACh-evoked depolarization; inhibition, % at 10 µM; actives 43% (n = 3,300); AID 488960;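 active = fluorescence ratio falls more than 5 SD below the full-stimulation control mean, in both duplicate runs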;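 note: integrated fluorescence ratio of peak minus minimum over baseline after agonist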
TRPC6 act conf = mouse TRPC6 activator confirmation; HEK293-TRPC6 membrane potential dye fluorescence, FDSS; AID 488961; activation, % at 10 µM; actives 11% (n = 2,800); shares compounds with TRPC6 inhibitor;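 active = ratio signal rise beyond 5 SD above unstimulated control wells' mean, seen in both duplicate runs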;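 note: plate controls were buffer EC0 wells for no effect and acetylcholine ECmax response for full effect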
The depositor's hits bear a star; i = inactive; nt = no result shown.

SMILES	TRPC4 agonist	TRPC6 act	TRPC4 inh	TRPC6 inhibitor	TRPC4 PAM	HEK293 MPD ctr-2	HEK293 MPD ctr 2-2	TRPC4 ctr mod	TRPC4 ctr inh 2	TRPC6 inh conf	TRPC6 act conf	others
COc1ccccc1C(=O)NCC(c1cccnc1)N(C)C (stereo not drawn)	i	i	i	i	i	nt	nt	nt	nt	nt	nt
CCOC(=O)CC(NC(=O)c1cc2cccc(OC)c2oc1=O)c1cccc([N+](=O)[O-])c1 (stereo not drawn)	i	i	i	i	i	nt	nt	nt	nt	nt	nt
Cc1ccc(C)c(C(=O)c2c(C)nc3sccn23)c1	i	i	i	-6.1*	i	i	i	10%*	i	i	i
O=C(NC1CCN(Cc2ccccc2)CC1)c1cccc(S(=O)(=O)Nc2ccc(Br)cc2)c1	i	i	i	i	i	nt	nt	nt	nt	nt	nt
COc1cc(CN2CCN(S(=O)(=O)c3ccccc3)CC2)cc(OC)c1OC	i	i	i	i	i	nt	nt	nt	nt	nt	nt
O=C(NNC(=S)Nc1ccccc1)c1ccco1	i	i	i	i	i	nt	nt	nt	nt	nt	nt
Cc1cccc(NCC(=O)N/N=C\c2c[nH]c3ccccc23)c1	i	i	i	-5.8*	i	-63%*	i	-20%*	40%*	38%*	i
COc1ccc(CCNC(=O)c2cc3c(=O)n4cccc(C)c4nc3n(CCCN3CCOCC3)c2=N)cc1	i	i	i	i	i	nt	nt	nt	nt	nt	nt
Cc1ccc(NC(=O)C(NC2CCCC2)c2ccccc2)cc1Cl (stereo not drawn)	i	i	i	i	i	nt	nt	nt	nt	nt	nt
CCc1cc(=O)oc2cc(C)cc(OCC(=O)NC3CCN(Cc4ccccc4)CC3)c12	i	i	i	-5.5*	i	-100%*	i	-26%*	68%*	40%*	i
COC(=O)c1c(N)n(CCCN2CCOCC2)c2nc3ccccc3nc12	i	i	i	-5.1*	i	-72%*	i	-16%*	i	i	i
Cc1cc(N2CCN(c3ccc(F)cc3)CC2)nc2cc(O)ccc12	i	i	i	-6.3*	i	-60%*	i	-11%*	36%*	i	i
O=C(NCCCCc1ccccc1)Nc1ccc(F)cc1	i	i	i	i	i	nt	nt	nt	nt	nt	nt
Cc1nc2nc(SCC(=O)NCCCN3CCCC(C)C3)nn2c(C)c1Cc1ccccc1Cl (stereo not drawn)	i	i	i	-6.7*	i	i	i	i	i	49%*	nt
COc1ccccc1-c1coc2c(CN3CCCC(C)C3)c(O)ccc2c1=O (stereo not drawn)	i	i	i	-5.9*	i	i	i	i	i	i	i
O=C(Cc1ccc([N+](=O)[O-])cc1)NCc1cccnc1	i	i	i	-5.2*	i	i	i	i	i	i	i
COc1cc2c(cc1OC)CN(C(=O)Cc1c(F)cccc1Cl)CC2	i	i	i	i	i	nt	nt	nt	nt	nt	nt
CC(C)NC(=O)c1cccc2c1-c1ccccc1C2=O	i	i	i	i	i	nt	nt	nt	nt	nt	nt
CC(C)CNC(=S)N1CCN(c2nc3ccccc3s2)CC1	i	i	i	i	i	nt	nt	nt	nt	nt	nt
COc1ccc(-c2nnc(N(C)C(=O)c3cccnc3)s2)cc1	i	i	i	-5.2*	i	i	i	i	i	i	i
COC(=O)CCC(=O)OC1(C)C(=O)C=C2C=C(C3CC3)N(CCc3c[nH]c4ccccc34)C=C2C1=O (stereo not drawn)	i	i	i	-7.2*	i	nt	nt	nt	nt	i	i	TRPC4 spec 2=i;TRPC4 spec=i;HEK293 MPD ctr 2-1=i;HEK293 MPD ctr-1=i
CCOc1cccc2sc(N(CCCN(C)C)C(=O)c3ccc(S(=O)(=O)N(C)c4ccccc4)cc3)nc12	i	i	i	-6.6*	i	i	i	i	71%*	i	i
CC(=O)Nc1ccccc1OCC(=O)NCCC1=CCCCC1	i	i	i	i	i	nt	nt	nt	nt	nt	nt
Cc1cc(C)cc(N(CCC#N)C(=O)COC(=O)C2CCN(c3ccc(C(F)(F)F)cn3)CC2)c1	i	i	i	-6.4*	i	i	i	14%*	i	i	i
Cc1ccc2c(ccn3cc4c(c(=O)n(C)c(=O)n4C)c23)c1	i	i	i	-7.2*	i	nt	nt	nt	nt	i	i	TRPC4 spec 2=i;TRPC4 spec=-25%*;HEK293 MPD ctr 2-1=i;HEK293 MPD ctr-1=-325%*
Cc1cc(N2CCN(C)CC2)nc2ccc(NC(=O)c3ccccc3F)cc12	i	i	i	i	i	nt	nt	nt	nt	nt	nt
COc1ccccc1-n1c(SCC(=O)Nc2ccc(Br)cc2)nc(O)cc1=O	i	i	i	i	i	nt	nt	nt	nt	nt	nt
CSCCC(NC(=O)COc1ccccc1)C(=O)NCC1COc2ccccc2O1 (stereo not drawn)	i	i	i	i	i	nt	nt	nt	nt	nt	nt
CCOc1cccc(CN2CCCC(CCC(=O)NCc3ccccc3F)C2)c1O (stereo not drawn)	56*	i	i	i	i	nt	nt	nt	nt	nt	nt
